Each block holds one compound with its values, some of them ahead of it. Calls of active or inactive are those of the source. The calls are words filed in the database; no cut-off is given here.
Experiments:
[1] = molecular target: T1, Histone-lysine N-methyltransferase, H3 lysine-79 specific (Homo sapiens, UniProt Q8TEK3); experiment: Inhibition of 0.5 nM DOT1L (2 to 416 residues) (unknown origin) using biotinylated nucleosome as substrate and [3H]SAM as co-factor preincubated for 30 mins followed by substrate and cofactor addition and measured after 90 mins by scintillation proximity assay
Target sequence in this assay (Q8TEK3 whole entry, the tested form may be a part): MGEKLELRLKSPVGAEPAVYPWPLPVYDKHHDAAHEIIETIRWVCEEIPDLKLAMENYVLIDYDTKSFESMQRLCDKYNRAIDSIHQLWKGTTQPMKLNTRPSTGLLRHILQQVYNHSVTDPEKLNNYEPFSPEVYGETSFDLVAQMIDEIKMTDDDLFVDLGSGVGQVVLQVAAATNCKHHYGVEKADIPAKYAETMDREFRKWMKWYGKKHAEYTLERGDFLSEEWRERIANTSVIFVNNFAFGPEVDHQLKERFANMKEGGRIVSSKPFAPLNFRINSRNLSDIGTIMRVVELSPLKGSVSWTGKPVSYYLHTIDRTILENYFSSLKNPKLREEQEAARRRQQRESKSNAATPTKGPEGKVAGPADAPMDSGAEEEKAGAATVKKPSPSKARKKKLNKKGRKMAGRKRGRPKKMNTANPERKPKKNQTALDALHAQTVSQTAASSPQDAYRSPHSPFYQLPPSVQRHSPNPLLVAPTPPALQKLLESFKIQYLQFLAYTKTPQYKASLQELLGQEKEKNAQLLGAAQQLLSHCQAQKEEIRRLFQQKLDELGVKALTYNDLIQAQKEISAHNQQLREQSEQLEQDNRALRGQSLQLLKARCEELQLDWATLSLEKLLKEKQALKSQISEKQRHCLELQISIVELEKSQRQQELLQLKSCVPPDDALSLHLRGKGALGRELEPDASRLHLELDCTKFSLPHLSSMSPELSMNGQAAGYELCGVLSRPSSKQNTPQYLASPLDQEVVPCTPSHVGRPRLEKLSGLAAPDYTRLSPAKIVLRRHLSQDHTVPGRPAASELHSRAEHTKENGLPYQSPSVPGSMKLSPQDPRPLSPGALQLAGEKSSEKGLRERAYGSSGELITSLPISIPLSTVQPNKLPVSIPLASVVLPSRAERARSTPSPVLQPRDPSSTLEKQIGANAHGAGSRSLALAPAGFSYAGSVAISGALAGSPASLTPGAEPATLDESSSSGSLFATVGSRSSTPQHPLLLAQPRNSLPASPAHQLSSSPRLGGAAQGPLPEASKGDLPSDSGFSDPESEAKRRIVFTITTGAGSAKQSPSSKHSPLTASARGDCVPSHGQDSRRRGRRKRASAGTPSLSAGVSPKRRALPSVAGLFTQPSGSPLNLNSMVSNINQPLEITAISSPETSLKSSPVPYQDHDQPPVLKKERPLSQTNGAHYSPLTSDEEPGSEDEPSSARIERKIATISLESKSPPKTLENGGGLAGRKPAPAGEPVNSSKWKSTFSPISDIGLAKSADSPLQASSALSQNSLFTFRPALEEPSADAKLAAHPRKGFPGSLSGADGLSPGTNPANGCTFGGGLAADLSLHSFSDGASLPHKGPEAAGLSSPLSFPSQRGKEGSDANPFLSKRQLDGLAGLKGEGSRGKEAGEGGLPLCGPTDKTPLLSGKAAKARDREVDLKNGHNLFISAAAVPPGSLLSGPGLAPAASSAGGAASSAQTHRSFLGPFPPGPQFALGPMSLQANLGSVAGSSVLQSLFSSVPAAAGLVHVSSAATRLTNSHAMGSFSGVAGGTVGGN

[2] = Intrinsic clearance in rat liver microsomes; type: ADME, Microsome; conditions: read-out: CLH
[3] = molecular target: T1, Histone-lysine N-methyltransferase, H3 lysine-79 specific; experiment: Inhibition of 0.05 nM DOT1L (2 to 416 residues) (unknown origin) using biotinylated nucleosome as substrate and [3H]SAM as co-factor preincubated for 30 mins followed by substrate and cofactor addition and measured after 180 mins by scintillation proximity assay
Target sequence in this assay (Q8TEK3 whole entry, the tested form may be a part): as above

[4] = molecular target: T1, Histone-lysine N-methyltransferase, H3 lysine-79 specific; experiment: Inhibition of DOT1L in human HeLa cells assessed as reduction in H3K79 dimethylation measured after 72 hrs by ELISA; type: cell-based
Target sequence in this assay (Q8TEK3 whole entry, looked up, the tested form may be a part): as the sequence (Q8TEK3 whole entry, the tested form may be a part) above

[5] = Cmax in C57BL/6 mouse at 100 mg/kg, po administered as single dose; type: ADME, organism-based; design: dose 100 mg/kg, route oral; conditions: in vivo
[6] = AUC (0 to 12 hrs) in C57BL/6 mouse at 100 mg/kg, po administered as single dose; type: ADME, organism-based; design: dose 100 mg/kg, time < 12 hr, route oral; conditions: in vivo
[7] = Cmax in C57BL/6 mouse at 100 mg/kg, po bid for 20 days; type: ADME, organism-based; design: dose 100 mg/kg, route oral; conditions: in vivo
[8] = AUC (0 to 12 hrs) in C57BL/6 mouse at 100 mg/kg, po bid for 20 days; type: ADME, organism-based; design: dose 100 mg/kg, time < 12 hr, route oral; conditions: in vivo
[9] = Induction of CYP3A4 in rat hepatocytes; type: ADME, cell-based
Cytochrome P450 3A4 = Cytochrome P450 3A4 (Homo sapiens, UniProt P08684); experiment: Induction of CYP3A4 in human hepatocytes; type: ADME, cell-based
[10] = molecular target: T1, Histone-lysine N-methyltransferase, H3 lysine-79 specific; experiment: Inhibition of DOT1L in human MOLM13 cells assessed as reduction in HOXA9 gene expression incubated for 72 hrs by bright-glo luciferase reporter gene assay; type: cell-based
Target sequence in this assay (Q8TEK3 whole entry, looked up, the tested form may be a part): as the sequence (Q8TEK3 whole entry, the tested form may be a part) above

[11] = Lipophilicity, log D of the compound at pH 7.4; type: physicochemical; conditions: buffer
[12] = Drug uptake in C57BL/6 mouse at 50 mg/kg, sc administered twice daily for 7 days; type: ADME, organism-based; conditions: in vivo, 168 h
[13] = Toxicity in NOD-SCID mouse xenografted with human MV4-11 cells assessed as change in body weight at 75 mg/kg, sc administered qd for 20 days; conditions: in vivo, 480 h
[14] = Toxicity in NOD-SCID mouse xenografted with human MV4-11 cells assessed as change in body weight at 75 mg/kg, sc administered bid for 20 days; conditions: in vivo, 480 h
MV4-11 [15] = experiment: Antitumor activity against human MV4-11 cells xenografted in NOD-SCID mouse assessed as tumor growth inhibition at 75 mg/kg, sc qd administered for 20 days
MV4-11 [16] = experiment: Antitumor activity against human MV4-11 cells xenografted in NOD-SCID mouse assessed as tumor growth inhibition at 75 mg/kg, sc administered bid for 20 days; conditions: MV4-11, sc, 480 h, read-out: TGI
Mus musculus [17] = experiment: In vivo inhibition of DOT1L in NOD-SCID mouse xenografted with human MV4-11 cells assessed as reduction in H3K79 dimethylation at 75 mg/kg, sc administered bid for 20 days
Mus musculus [18] = experiment: In vivo inhibition of DOT1L in NOD-SCID mouse xenografted with human MV4-11 cells assessed as reduction in H3K79 dimethylation at 75 mg/kg, sc administered twice daily for 20 days
Mus musculus [19] = experiment: In vivo inhibition of DOT1L in NOD-SCID mouse xenografted with human MV4-11 cells assessed as reduction in H3K79 dimethylation at 75 mg/kg, sc administered once daily for 20 days by ELISA
Mus musculus [20] = experiment: In vivo inhibition of DOT1L in NOD-SCID mouse xenografted with human MV4-11 cells assessed as reduction in HOXA9 gene expression at 75 mg/kg, sc administered qd for 20 days by qPCR analysis; conditions: MV4-11, sc, 480 h
Mus musculus [21] = experiment: In vivo inhibition of DOT1L in NOD-SCID mouse xenografted with human MV4-11 cells assessed as reduction in MEIS1 gene expression at 75 mg/kg, sc administered qd for 20 days by qPCR analysis; conditions: MV4-11, sc, 480 h
Mus musculus [22] = experiment: In vivo inhibition of DOT1L in NOD-SCID mouse xenografted with human MV4-11 cells assessed as reduction in HOXA9 gene expression at 75 mg/kg, sc administered bid for 20 days by qPCR analysis; conditions: MV4-11, sc, 480 h
Mus musculus [23] = experiment: In vivo inhibition of DOT1L in NOD-SCID mouse xenografted with human MV4-11 cells assessed as reduction in MEIS1 gene expression at 75 mg/kg, sc administered bid for 20 days by qPCR analysis; conditions: MV4-11, sc, 480 h
[24] = Oral bioavailability in Sprague-Dawley Crl:CD(SD) rat at 3 mg/kg measured upto 24 hrs by LC-MS/MS analysis; type: ADME, organism-based; conditions: in vivo
[25] = Oral bioavailability in C57BL/6 mouse at 3 mg/kg measured upto 24 hrs by LC-MS/MS analysis; type: ADME, organism-based; conditions: in vivo
MV4-11 [26] = experiment: Antitumor activity against human MV4-11 cells xenografted in C57BL/6 mouse assessed as tumor growth inhibition at 200 mg/kg, administered twice daily for 23 days; type: functional, organism-based
Method in brief: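 Mice bearing subcutaneous MV4-11 xenografts were treated for 23 days at 200 mg/kg twice daily. Tumor growth inhibition was assessed against control.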

Mus musculus [27] = experiment: In vivo inhibition of DOT1L in C57BL/6 mouse xenografted with human MV4-11 cells assessed as reduction in HOXA9 gene expression at 200 mg/kg, administered twice daily for 23 days by qPCR analysis; type: functional, organism-based
Mus musculus [28] = experiment: In vivo inhibition of DOT1L in C57BL/6 mouse xenografted with human MV4-11 cells assessed as reduction in MEIS1 gene expression at 200 mg/kg, administered twice daily for 23 days by qPCR analysis; type: functional, organism-based
Mus musculus [29] = experiment: In vivo inhibition of DOT1L in C57BL/6 mouse xenografted with human MV4-11 cells assessed as reduction in H3K79 dimethylation at 200 mg/kg, administered twice daily for 23 days by ELISA relative to control; type: functional; conditions: 552 h
MV4-11 [30] = experiment: Antitumor activity against human MV4-11 cells xenografted in sc dosed C57BL/6 mouse assessed as reduction in tumor growth at => MTD; type: functional, organism-based

Cytochrome P450 3A4, sequence (P08684 whole entry): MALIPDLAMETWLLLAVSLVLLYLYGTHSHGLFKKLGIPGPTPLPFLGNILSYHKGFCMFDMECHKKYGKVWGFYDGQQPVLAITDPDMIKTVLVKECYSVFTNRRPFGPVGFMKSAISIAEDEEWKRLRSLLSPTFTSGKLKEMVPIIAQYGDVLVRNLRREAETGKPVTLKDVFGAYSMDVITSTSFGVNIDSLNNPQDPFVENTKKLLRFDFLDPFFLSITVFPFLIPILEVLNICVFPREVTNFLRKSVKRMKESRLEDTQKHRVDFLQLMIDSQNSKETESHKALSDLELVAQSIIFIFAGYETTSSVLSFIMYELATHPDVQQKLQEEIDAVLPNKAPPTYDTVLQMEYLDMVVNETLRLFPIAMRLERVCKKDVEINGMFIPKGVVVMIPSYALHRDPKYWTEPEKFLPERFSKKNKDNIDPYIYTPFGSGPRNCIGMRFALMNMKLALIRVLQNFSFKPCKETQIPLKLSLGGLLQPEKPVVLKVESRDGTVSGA

IC50 [1]: 97 nM
microsomal CLint [2]: 50 µL/min/mg
SMILES: CS(=O)(=O)c1ccc(N[C@H](c2ccccn2)c2cccc(Cl)c2F)c(Nc2ncccn2)c1

IC50 [3]: 0.59 nM
ED50 [4]: 43 nM
Cmax [5]: 24 µM
AUC(0-t) at 12 h [6]: 216 µM·h
Cmax [7]: 12 µM
AUC at 12 h [8]: 47 µM·h
Activity [9]: Active
Activity (Cytochrome P450 3A4): Active
SMILES: COc1nc(Nc2cc(S(C)(=O)=O)ccc2N[C@@H](c2cccc(Cl)c2F)c2ncccc2F)nc(OC)n1

IC50 [1]: 22800 nM
SMILES: CS(=O)(=O)c1ccc(N[C@H](c2cccc(Cl)c2)c2ccccn2)c(Nc2ncccn2)c1

IC50 [3]: 0.17 nM
ED50 [4]: 2.9 nM
ED50 [10]: 30 nM
logD [11]: 3.5
Drug uptake [12]: Active
SMILES: COc1nc(N)nc(Nc2cc(S(N)(=O)=O)ccc2N[C@@H](c2cccc3c2OC(F)(F)O3)c2ncccc2Cl)n1
Activity [13]: Non-Toxic
Activity [14]: Non-Toxic
TGI (MV4-11 [15]): inactive
inhibition in vivo at 75 mg/kg (MV4-11 [16]): 73%
inhibition (Mus musculus [17]): Active
inhibition (Mus musculus [18]): Active
inhibition (Mus musculus [19]): Active
inhibition in vivo at 75 mg/kg (Mus musculus [20]): 25%
inhibition in vivo at 75 mg/kg (Mus musculus [21]): 53%
inhibition in vivo at 75 mg/kg (Mus musculus [22]): 53%
inhibition in vivo at 75 mg/kg (Mus musculus [23]): 74%

IC50 [1]: 8500 nM
SMILES: NS(=O)(=O)c1ccc(NC(c2ccccc2)c2ccccc2)c([N+](=O)[O-])c1

IC50 [1]: 4600 nM
SMILES: CS(=O)(=O)c1ccc(NC(c2cccc(Cl)c2)c2ccccn2)c([N+](=O)[O-])c1 (racemic)

IC50 [1]: 3.9 nM
IC50 [3]: 2.1 nM
ED50 [4]: 300 nM
ED50 [10]: 4500 nM
bioavailability [24]: 36%
bioavailability [25]: 26%
SMILES: CS(=O)(=O)c1ccc(N[C@H](c2ccccn2)c2cccc(Cl)c2F)c(Nc2nccc(C(N)=O)n2)c1
TGI (MV4-11 [26]): inactive
inhibition (Mus musculus [27]): inactive
inhibition (Mus musculus [28]): inactive
inhibition in vivo at 200 mg/kg (Mus musculus [29]): 50%

IC50 [1]: 16 nM
SMILES: CS(=O)(=O)c1ccc(N[C@@H](c2cccc(Cl)c2F)c2ncccc2F)c(Nc2ncccn2)c1

SMILES: CC(C)N(C[C@H]1O[C@@H](n2cnc3c(N)ncnc32)[C@H](O)[C@@H]1O)[C@H]1C[C@@H](CCc2nc3cc(C(C)(C)C)ccc3[nH]2)C1
Activity (MV4-11 [30]): inactive

IC50 [1]: 270 nM
microsomal CLint [2]: 553 µL/min/mg
SMILES: CS(=O)(=O)c1ccc(N[C@@H](c2cccc(Cl)c2)c2ccccn2)c(Nc2ncccn2)c1

IC50 [3]: 0.19 nM
ED50 [4]: 12 nM
ED50 [10]: 170 nM
SMILES: COc1nc(Nc2cc(S(C)(=O)=O)ccc2N[C@@H](c2cccc3c2OC(F)(F)O3)c2ncccc2Cl)nc(OC)n1
